ARNT TACC3 PPI: disruptors of human ARNT/TACC3 interaction | Q9Y6A5 | AID 623870 | 390,000 compounds, 0.66% hits | AlphaScreen His-ARNT PAS-B/GST-TACC3 binding, luminescence; TACC3 fragment carries E629A point mutation | inhibition, % at 9.99 µM;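 active = mean inhibition of replicates at least 50% and at least half of replicates each reaching 50%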;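 note: 0% = complete ARNT plus TACC3 wells and 100% = ARNT alone without TACC3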
CAL PDZ FP-1: blocks peptide binding to the human CAL PDZ domain; inhibition, % at 24.9 µM; 300,000 compounds, 0.92% hits; purified CAL PDZ, TMR-peptide fluorescence polarization, 1 h;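 active = mean inhibition of at least 30% with at least half of replicates also reaching 30%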;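 note: 0% = DMSO neutral control and 100% = excess unlabeled competitor peptide PRC23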
CAL PDZ FP-2: inhibitors of human CAL PDZ peptide binding. 330,000 compounds, 0.02% hits. purified CAL PDZ, TMR-peptide fluorescence polarization, 1 h. inhibition, % at 20 µM;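 active = highest replicate inhibition of at least 40%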;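 note: plate controls were DMSO neutral control wells for no effect and unlabeled competitor peptide control wells for full effect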
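Material: tagged CAL PDZ domain; buffer or medium: 25 mM sodium phosphate pH 7.4, 150 mM NaCl, TCEP, IgG, Thesit; compound dosing: single point, 20 µM; schedule: 1 h incubation at room temperature before polarization reading; measured by: FP readout, S and P plane fluorescence; read-out basis: percent inhibition from loss of millipolarization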
SR-BI HDL uptake: inhibitors of mouse SR-BI mediated HDL lipid uptake | Q61009 | ldlA[mSR-BI] CHO cells, DiI-HDL uptake fluorescence, 3 h | inhibition, % at 12.5 µM | 320,000 compounds, 0.96% hits | AID 488896;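 active = mean replicate inhibition of at least 70% and a set share of replicates each scoring 70 or more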;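 note: 0% = median of neutral control wells and 100% = median of positive control wells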
Target sequence (Q61009 whole entry, looked up): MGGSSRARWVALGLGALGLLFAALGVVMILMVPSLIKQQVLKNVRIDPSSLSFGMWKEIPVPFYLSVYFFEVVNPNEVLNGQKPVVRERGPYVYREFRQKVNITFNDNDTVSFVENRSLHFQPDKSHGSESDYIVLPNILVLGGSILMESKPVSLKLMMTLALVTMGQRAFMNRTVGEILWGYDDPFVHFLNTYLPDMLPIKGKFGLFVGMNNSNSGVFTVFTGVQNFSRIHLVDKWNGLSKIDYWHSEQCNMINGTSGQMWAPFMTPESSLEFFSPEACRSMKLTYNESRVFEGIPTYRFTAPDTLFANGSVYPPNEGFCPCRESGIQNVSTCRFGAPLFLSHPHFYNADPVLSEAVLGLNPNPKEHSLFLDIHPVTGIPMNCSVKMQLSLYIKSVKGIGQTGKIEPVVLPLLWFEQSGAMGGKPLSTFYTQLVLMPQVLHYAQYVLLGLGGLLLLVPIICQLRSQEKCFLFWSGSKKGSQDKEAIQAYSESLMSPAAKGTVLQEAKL
SR-BI DiI-HDL act: activators of SR-BI mediated HDL lipid uptake | CHO ldlA[mSR-BI] cells, DiI-HDL uptake fluorescence, 3 h; 100 = double the neutral-control signal | activation, % at 12.5 µM | 320,000 compounds, 0.096% hits | AID 504775;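 active = mean replicate activation of at least 60% and every replicate at or above 60%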;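 note: 0% = median plate neutral-control signal and 100% = twice that signal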
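Material – SR-BI-overexpressing, LDLR-lacking CHO cells · Medium – BSA-supplemented, HEPES-buffered Ham's F12, pH 7.4 · Doses – single concentration · Times – compound with DiI-HDL co-incubation, 3 h at 37 °C · Measured by – bottom-read fluorescence, 550/595 nm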
miR122 inh: blocks miR-122 activity in Huh7 sensor cells | activation (reporter increase), % at 12.5 µM | 340,000 compounds, 0.3% hits | Huh7 miR-122 Renilla luciferase sensor, 48 h; neutral wells = 0, positive control = 100;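 active = mean replicate activation score at least 90 and every replicate individually at or above 90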;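 note: higher luciferase means less miR-122 activity so hits act as miR-122 inhibitors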
An asterisk follows results filed as active; ? = inconclusive; nt = no result given; + = active, no number; [ ] = another dose, or the depositor's remark. The list is not random: actives were taken first. Their share in the collection is about 2.1%.

SMILES	ARNT TACC3 PPI	CAL PDZ FP-1	CAL PDZ FP-2	SR-BI HDL uptake	SR-BI DiI-HDL act	miR122 inh
C[C@@H]1CN([C@@H](C)CO)C(=O)c2cc(NS(=O)(=O)c3cccs3)ccc2O[C@@H](C)CCCCO[C@H]1CN(C)C(=O)CCCN(C)C	4.7	nt	nt	nt	nt	11.0[16.7 µM]
CN1CCN(Cc2cc(COCc3ccccc3)c3cccnc3c2O)CC1	2.0	2.2	-0.9	11.3	-11.3	24.3
COc1ccc(S(=O)(=O)Nc2ccc3c(c2)C(=O)N([C@H](C)CO)C[C@@H](C)[C@H](CN(C)S(=O)(=O)c2cccs2)O3)cc1	-6.5	nt	nt	nt	nt	-2.4[16.7 µM]
Cc1ccc(C)c(C(=O)COC(=O)c2cc([N+](=O)[O-])ccc2N2CCOCC2)c1	3.7	-3.0	-2.5	72.6*	-72.6	2.7
COc1ccc(-c2[nH]ncc2/C=N/NC(=O)c2cccc([N+](=O)[O-])c2)cc1OC	8.2	-5.1	0.2	42.1	-42.1	9.7
COc1cccc(S(=O)(=O)Nc2ccc3c(c2)C(=O)N(C)[C@@H]2CC[C@H](CC(=O)O)O[C@H]2CO3)c1	-0.5	nt	nt	nt	nt	13.3[16.7 µM]
CCn1cc(/C=N\NC(=O)c2c[nH]c3ccccc23)c(C)n1	21.2	-2.9	-0.7	-18.4	18.4	nt
CCOCCn1c(=O)c2c(nc3n2CCN3c2ccc(C)cc2)n(C)c1=O	7.4	77.1*	0.1	22.1	-22.1	0.5
CCCCSc1nnc(-c2ccccc2)c2ccccc12	-3.3	-5.3	-1.2	73.9*	-73.9	nt
C[C@@H]1CCCCO[C@H](CN(C)Cc2ccc(C(=O)O)cc2)[C@@H](C)CN([C@@H](C)CO)C(=O)c2cc(NC(=O)Nc3ccc4c(c3)OCO4)ccc2O1	-1.1	nt	nt	nt	nt	4.2[16.7 µM]
CCn1c(=O)c2cc(C(=O)NCc3cccs3)sc2c2ccccc21	31.1	2.1	0.5	70.9*	-70.9	nt
O=C(CCCc1nc(-c2ccc(Cl)cc2)no1)NC1CCCC1	3.7	73.7*	-0.8	14.9	-14.9	-9.4
O=S(=O)(NCCc1ccccc1)c1ccc(F)cc1Br	-2.0	-6.1	-0.2	1.6	-1.6	?
O=C1C(Nc2ccc(O)cc2)=C/C(=N/S(=O)(=O)c2cccs2)c2ccccc21	66.6*	nt	0.5	36.5	-36.4	nt
COc1ccc(/C=N/NC(=O)c2cccc(NC(=O)c3ccccc3Cl)c2)c(OC)c1	nt	-6.4	nt	76.6*	-76.6	nt
Cc1cc(SCC(=O)Nc2cccc(S(=O)(=O)N3CCOCC3)c2)nc2ccccc12	-6.4	1.6	-0.9	78.8*	-78.8	nt
O=C(CSc1ccc2nnc(-c3ccccn3)n2n1)Nc1ccccc1C(F)(F)F	52.2*	0.7	-2.4	14.5	nt	nt
C[C@@H]1CN([C@H](C)CO)C(=O)c2cc(NC(=O)Cc3ccccc3)ccc2O[C@@H](C)CCCCO[C@H]1CN(C)Cc1ccc(C(F)(F)F)cc1	0.0	nt	nt	nt	nt	-30.7[16.7 µM]
Cn1c(NCc2cccc(Br)c2)nc2ccccc21	0.7	3.8	-0.6	-17.9	nt	nt
O=C(Nc1ccc(N2CCN(C(=O)c3ccco3)CC2)cc1)c1cc(Br)ccc1Cl	4.1	48.8*	-0.8	62.7	-62.7	-7.6
COCCOc1cc2ncnc(N3CCC(C(=O)O)CC3)c2cc1OCCOC	-1.4	164.2*	-0.2	16.9	-16.9	nt
Cc1cc(/C=C(\C#N)C(=O)O)c(C)n1-c1ccc(Br)cc1	4.6	+	-2.2	-8.7	8.7	-1.9
Cc1cc(N2CCCC2)ccc1NC(=O)COc1ccccc1	0.8	-6.8	-2.4	71.8*	-71.8	0.0
O=C(Cn1nc(-c2ccccc2)ccc1=O)Nc1ccc(NC(=O)c2ccccn2)cc1	0.4	nt	-0.5	74.7*	-74.7	nt
O=C(O)c1cccc(NC(=O)c2cc(S(=O)(=O)N3CCOCC3)cs2)c1	-1.0	-3.2	-2.0	-9.6	9.6	-3.1
C=CCN1C(=O)[C@]2(O[C@H](CCn3cc(CCO)nn3)[C@@H]([Si](C)(C)c3ccc(OC)cc3)[C@@H]2C)c2cc(N3C(=O)c4cccc5cccc3c45)ccc21	-1.2	nt	nt	nt	nt	nt
Cc1ccsc1/C=N/NC(=O)c1ccc(-n2cccc2)cc1	4.4	-1.9	-3.8	77.0*	-77.0	nt

From PubChem BioAssay
